# Results as given in PubChem BioAssay.
# A number with no mark means an inactive call.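 Rule for the calls: active = growth inhibition above 25% in both replicates, a cutoff set 3 SD above the mean; inconclusive = above 25% in only one replicate; inactive = the rest.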
# Test: OD615 S. cerevisiae growth inhibition, permissive medium, pilot counter-assay, permissive growth control for S. cerevisiae lifespan shortening project (AID 705)
# Details: OD615, 24 h, at 10 µM, active compounds read high
# Procedure, shortened: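 Material: engineered DeaD yeast; compound dosing: one dose 10 µM, DMSO 0.25% final; measure: yeast growth inhibition indicated by reduced 24 h OD615; detection: OD615 turbidity read; incubation: cells pre-grown 4 h, then 24 h compound exposure, 30 °C humidified; medium: permissive synthetic complete medium with raffinose and galactose carbon sources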
row,Compound,growth inhibition
1,O=C(NCCCN1CCCC1=O)c1ccc2c(c1)ncn2C1CCCCC1,0.37%
2,CC(CCc1ccccc1)NC(=O)CSc1nnnn1C (stereo not given),-6.04%
3,Cc1cccc(-c2nnc(-c3ccccc3)o2)c1,-8.19%
4,COc1ccc2[nH]c(C)c(CCN3C(=O)C4CC=CCC4C3=O)c2c1 (stereo not given),-14.4%
5,CCc1ccccc1NC(=O)c1cc(-c2cccc(O)c2)on1,-21.2%
6,O=C(O)[C@H](Cc1ccccc1)N1Cc2ccccc2C1=O,-4.39%
7,c1cnn(-c2nc(N3CCOCC3)nc(N3CCOCC3)n2)c1,0.06%
8,O=C(COc1ccc(S(=O)(=O)NC2CCCCC2)cc1)N1CCN(c2ccc(F)cc2)CC1,-6.21%
9,Fc1ccc(C2CC(c3ccccc3)Nc3ncnn32)cc1 (stereo not given),-10.3%
10,Cn1c(C(=O)N2CCN(c3ncccn3)CC2)cc2c(=O)n(C)c3ccccc3c21,6.33%
11,Cc1csc2nc(CNS(=O)(=O)c3ccc4c(c3)OCCO4)cn12,4.07%
12,O=C(NC1CCCCC1)c1ccc(S(=O)(=O)N2CCOCC2)cc1,-2.04%
13,CC(C)CC(NS(=O)(=O)c1ccc2c(c1)oc(=O)n2C)C(=O)N1CC=C(c2ccccc2)CC1 (stereo not given),-18.2%
14,O=C1CC(N2CCN(C/C=C/c3ccccc3)CC2)C(=O)N1CCc1ccccc1 (stereo not given),-12.7%
15,CC(=O)C(C)Oc1ccc2c3c(c(=O)oc2c1)CCCC3 (stereo not given),-6.26%
16,CCOC(=O)c1c(C)n(C)c2ccc(OCC(O)CN3CCCCCC3)cc12 (stereo not given),-0.855%
17,COCCOC(=O)C1=C(C)NC2=C(C(=O)CC(C)(C)C2)C1c1ccc2c(c1)OCO2 (stereo not given),-5.88%
18,COc1cc(OC)cc(C(=O)NCC2CCCO2)c1 (stereo not given),-7.69%
19,O=C(O)c1ccc2c(c1)N(Cc1cccc(F)c1)C(=O)CS2,2.4%
20,COc1ccc(S(=O)(=O)Cc2ccc(C(=O)N3CCN(c4cccc(C)c4C)CC3)o2)cc1,-1.63%

row,Compound,growth inhibition
1,CCSc1nc2ccccc2n1S(=O)(=O)c1ccccc1,-13.9%
2,CN1CCN(Cc2ccc(-c3ccc(Cl)cc3)o2)CC1,-15.8%
3,CCCn1c2ccccc2c2cc(C(=O)O)ccc21,-20.7%
4,Clc1ccccc1-c1ccc(/C=N/n2cnnc2)o1,-1.67%
5,CCOc1ccc(OCC)c(S(=O)(=O)NCc2ccc3c(c2)OCO3)c1,-9.29%
6,COc1cccc(C2NC(CCSC)(C(=O)O)C3C(=O)N(C(C)C)C(=O)C23)c1O (stereo not given),-1.2%
7,O=C(NCCCN1CCc2ccccc2C1)C1CCN(c2nnc(-n3cccc3)s2)CC1,2.54%
8,N#Cc1ccc(N2CCN(C(=O)c3cccc(F)c3)CC2)c(F)c1,6.81%
9,COC(=O)c1sc2nc3c(cc2c1N)COC(C)(C)C3,-6.75%
10,O=C1CC(c2nc3ccccc3[nH]2)CN1c1ccccc1F (stereo not given),3.64%
11,COc1cc2[nH]c(=O)n(CCCC(=O)NCCc3ccccc3)c(=O)c2cc1OC,-4.08%
12,CCOc1ccc(NC(=O)c2ccc(N)cc2)cc1,-1.98%
13,Cc1cc(Nc2ccc(F)cc2)n2nc(C)nc2n1,-2.01%
14,O=C1Nc2ccccc2C(O)(C(=O)N2CCCCC2)N1c1ccccc1 (stereo not given),-10.5%
15,CCCCN1C(=O)C(O)(CC(=O)c2ccccc2OC)c2ccccc21 (stereo not given),-13.7%
16,CCOC(=O)C1=C(C)S/C(=C\N(C)C)C1=O,-8.63%
17,CCC(C)NC(=O)c1ccc(CS(=O)(=O)c2ccc(OC)cc2)o1 (stereo not given),4.79%
18,CCCCCSc1nnc2c(n1)OC(C)N(C(C)=O)c1ccccc1-2 (stereo not given),-10.3%
19,O=C(c1cc(-c2cccc(O)c2)on1)N1CCc2ccccc2C1,-7.54%
20,N=c1n(-c2ccccc2)c(O)cc(=O)n1-c1ccccc1,-1.26%
